For assay [1], the system named is Human immunodeficiency virus 1. Nature of the assay: Activation of latent recombinant HIV1 LTR-GFP gene expression infected in human Jurkat LAT-GFP cells assessed as GFP positive cells at 10 uM after 6 hrs by flow cytometry. It counts as functional, organism-based. In outline: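 Jurkat-derived clone latently infected with recombinant virus carrying GFP under HIV-LTR promoter, exposed to compound for 6 h. Histograms shown are one of three independent experiments.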

For assay [2], the target named is Protein kinase C delta type (Homo sapiens) (UniProt Q05655). The experiment in a line: Activation of PKCdelta assessed as [32P] incorporation after 10 mins by scintillation counting.
Chain of Protein kinase C delta type (Homo sapiens) (Q05655 whole entry, looked up): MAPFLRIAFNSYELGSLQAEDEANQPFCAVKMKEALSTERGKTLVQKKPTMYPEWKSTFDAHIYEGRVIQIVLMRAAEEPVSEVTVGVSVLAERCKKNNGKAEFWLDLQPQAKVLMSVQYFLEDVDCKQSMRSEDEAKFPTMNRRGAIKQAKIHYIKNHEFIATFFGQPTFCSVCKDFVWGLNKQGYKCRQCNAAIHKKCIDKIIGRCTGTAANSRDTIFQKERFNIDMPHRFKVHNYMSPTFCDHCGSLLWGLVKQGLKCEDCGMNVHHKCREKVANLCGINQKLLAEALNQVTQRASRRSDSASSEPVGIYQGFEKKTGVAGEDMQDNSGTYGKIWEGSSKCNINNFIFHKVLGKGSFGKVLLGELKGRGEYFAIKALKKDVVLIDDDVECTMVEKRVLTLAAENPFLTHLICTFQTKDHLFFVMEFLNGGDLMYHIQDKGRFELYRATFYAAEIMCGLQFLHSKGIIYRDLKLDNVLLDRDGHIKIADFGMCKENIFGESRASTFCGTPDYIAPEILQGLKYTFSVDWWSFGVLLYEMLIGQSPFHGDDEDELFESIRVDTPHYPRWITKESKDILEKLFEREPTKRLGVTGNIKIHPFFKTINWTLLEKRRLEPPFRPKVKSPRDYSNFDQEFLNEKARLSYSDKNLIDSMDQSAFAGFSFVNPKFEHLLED
Assay [3] has as its target Protein kinase C alpha type (Homo sapiens) (UniProt P17252). Nature of the assay: Activation of PKCalpha assessed as [32P] incorporation after 10 mins by scintillation counting.
Assay [4] deals with T1, Prostaglandin G/H synthase 2 (Rattus norvegicus) (UniProt P35355).
T1 sequence (whole entry): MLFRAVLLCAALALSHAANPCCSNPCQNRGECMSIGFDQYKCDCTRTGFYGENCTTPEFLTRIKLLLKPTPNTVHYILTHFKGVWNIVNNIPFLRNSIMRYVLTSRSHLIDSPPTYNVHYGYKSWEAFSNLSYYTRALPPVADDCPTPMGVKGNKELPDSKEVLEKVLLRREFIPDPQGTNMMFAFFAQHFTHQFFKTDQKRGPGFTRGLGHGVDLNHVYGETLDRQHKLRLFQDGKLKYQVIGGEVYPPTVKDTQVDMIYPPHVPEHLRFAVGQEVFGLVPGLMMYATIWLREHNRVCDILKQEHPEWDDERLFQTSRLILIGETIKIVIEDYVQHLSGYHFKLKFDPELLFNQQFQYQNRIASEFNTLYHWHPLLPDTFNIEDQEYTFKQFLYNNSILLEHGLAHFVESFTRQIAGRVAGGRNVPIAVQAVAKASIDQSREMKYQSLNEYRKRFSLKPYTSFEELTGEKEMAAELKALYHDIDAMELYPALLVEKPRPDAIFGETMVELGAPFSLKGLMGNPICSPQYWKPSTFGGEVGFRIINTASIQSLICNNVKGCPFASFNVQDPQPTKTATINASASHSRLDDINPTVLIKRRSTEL
The experiment in a line: Inhibition of COX2 in LPS-stimulated rat microglia assessed as PGE2 release after 24 hrs by enzyme immunoassay.

The subject of assay [5] is Human immunodeficiency virus 1. Nature of the assay: Activation of latent recombinant HIV1 LTR-GFP gene expression infected in human Jurkat LAT-GFP cells assessed as GFP level at 10 uM after 6 hrs by flow cytometry in presence of pan-PKC inhibitor G06983 pretreated for 30 mins. It is filed as functional, organism-based. The method in brief:
(§1)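 Jurkat LAT-GFP cells (latent HIV-LTR-driven GFP clone) pretreated 30 min with PKC inhibitor (1 µM), then stimulated with compound at 10 µM for 6 h.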

Assay [6] has as its system Human immunodeficiency virus 1. Nature of the assay: Activation of latent recombinant HIV1 LTR-GFP gene expression infected in human Jurkat LAT-GFP cells assessed as GFP level at 10 uM after 6 hrs by flow cytometry in presence of PKCinhibitor G06976 pretreated for 30 mins. It counts as functional, organism-based. In outline:
as §1

For assay [7], the target named is T1, Prostaglandin G/H synthase 2 (Rattus norvegicus). The experiment in a line: Inhibition of COX2 in LPS-stimulated rat microglia after 24 hrs by immunoblotting.
In assay [8] the target is Protein kinase C delta type (Homo sapiens) (UniProt Q05655). The experiment in a line: Activation of PKCdelta in human Jurkat cells assessed as enzyme phosphorylation after 15 mins by Western blotting. It is filed as cell-based. The method in brief:
(§2)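 Jurkat LAT-GFP cells (10^6 cells/ml) exposed for 15 min to compound (increasing concentrations) or TPA 1 µM. Lysed in HEPES pH 8.0 buffer with 0.5% NP-40 and protease/phosphatase inhibitors. 30 µg protein run on 10% SDS-PAGE, blotted to nitrocellulose, probed with anti-phospho-PKCδ (Thr505) and anti-panPKC, ECL detection.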

Assay [9] relates to Human immunodeficiency virus 1. Nature of the assay: Activation of latent recombinant HIV1 LTR-GFP gene expression infected in human Jurkat LAT-GFP cells assessed as GFP positive cells after 6 hrs by flow cytometry relative to control. It counts as functional, organism-based. In outline:
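Jurkat-derived clone latently carrying recombinant virus with GFP under the HIV-LTR promoter, stimulated with compound at the indicated concentrations for 6 h.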

Assay [10] deals with Protein kinase C delta type (Homo sapiens) (UniProt Q05655). The experiment in a line: Activation of PKCdelta in human Jurkat cells assessed as enzyme phosphorylation at 1 uM after 15 mins by Western blotting. It counts as cell-based. In outline: as §2

Activity calls are given as the source filed them. The calls are words filed in the database; no cut-off is given here.

Turning to `CC(=O)O[C@@]12[C@H](OC(=O)[C@H](N)C(C)C)[C@@H](C)[C@]3(O)[C@@H]4C=C(C)C(=O)[C@@H]4CC(CO)=C[C@H]3[C@@H]1C2(C)C`, in assay [1], the result was inactive.
In the case of `CC(=O)O[C@@]12[C@H](OC(=O)CN(C)C)[C@@H](C)[C@]3(O)[C@@H]4C=C(C)C(=O)[C@@H]4CC(CO)=C[C@H]3[C@@H]1C2(C)C`, the outcome in assay [1], in assay [2] and in assay [3] was inactive.
Turning to `CC(=O)O[C@@]12[C@H](OC(=O)[C@@H](C(C)C)N(C)C)[C@@H](C)[C@]3(O)[C@@H]4C=C(C)C(=O)[C@@H]4CC(CO)=C[C@H]3[C@@H]1C2(C)C`, in assay [4], the result was inactive. The outcome in [5], in assay [1] and in assay [6] was Active. For the same compound, the inhibition result in [7] is “Active”.
As to `CC(=O)O[C@@]12[C@H](OC(=O)[C@@H](N)C(C)C)[C@@H](C)[C@]3(O)[C@@H]4C=C(C)C(=O)[C@@H]4CC(CO)=C[C@H]3[C@@H]1C2(C)C`, the result in assay [1] was inactive.
Turning to `CC(=O)O[C@@]12[C@H](OC(=O)[C@H](C(C)C)N(C)C)[C@@H](C)[C@]3(O)[C@@H]4C=C(C)C(=O)[C@@H]4CC(CO)=C[C@H]3[C@@H]1C2(C)C`, the result in assay [8], in assay [5], in assay [1] and in [6] was Active. Besides, the Activity entry in assay [2] and in [3] was “Dose-dependent effect” throughout.
As for `CCCCCCCCCCCCCC(=O)O[C@@H]1[C@@H](C)[C@@]2(O)[C@@H](C=C(CO)C[C@]3(O)C(=O)C(C)=C[C@@H]23)[C@@H]2C(C)(C)[C@]12OC(C)=O`, the result in [9] was Active.
For the compound `CCCCCCCCCCCCCC(=O)O[C@@H]1[C@@H](C)[C@]2(O)[C@@H]3C=C(C)C(=O)[C@@]3(O)[C@H](O)C(CO)=C[C@H]2[C@@H]2C(C)(C)[C@]12OC(C)=O`, the result in assay [10] was Active.
For the compound `CN[C@H](C(=O)O[C@@H]1[C@@H](C)[C@]2(O)[C@@H]3C=C(C)C(=O)[C@@H]3CC(CO)=C[C@H]2[C@@H]2C(C)(C)[C@]12OC(C)=O)C(C)C`, the outcome in assay [1] was inactive.

The record behind these values is ChEMBL document CHEMBL1154919, “Synthesis and biological evaluation of 12-aminoacylphorboids” (J Nat Prod, 2010).
